By IC50 is commonly meant the midpoint of a concentration-inhibition curve. In general, CC50 refers to the concentration at which the toxic effect on the cells reaches its halfway point.

The values that follow come from ChEMBL document CHEMBL2177043, “HIV-1 X4 activities of polycationic "viologen" based dendrimers by interaction with the chemokine receptor CXCR4: study of structure-activity relationship” (J Med Chem, 2012).

Active and inactive are the calls of the source. The calls are words filed in the database; no cut-off is given here.

The target of data set [1] is T1, C-X-C chemokine receptor type 4 (Homo sapiens, UniProt P61073). Nature of the data set: Agonist activity against CXCR4 expressed in U87.CD.CXCR4 cells assessed as stimulation of calcium signaling incubated for 10 mins by FLIPR. The class given is functional, cell-based. Summed up: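 U87.CD4 cells stably carrying CXCR4 or CCR5, trypsinized and seeded at 2 × 10⁴ cells/well on 0.2% gelatin the day before. Loaded with Fluo-3 AM (4 μM, 45 min, 37 °C), washed, then exposed to test agents alone at varied concentrations in assay buffer for 10 min at 37 °C. Cytosolic Ca²⁺ rise monitored over time by FLIPR to detect any agonist-triggered signal.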
T1 sequence (P61073 whole entry): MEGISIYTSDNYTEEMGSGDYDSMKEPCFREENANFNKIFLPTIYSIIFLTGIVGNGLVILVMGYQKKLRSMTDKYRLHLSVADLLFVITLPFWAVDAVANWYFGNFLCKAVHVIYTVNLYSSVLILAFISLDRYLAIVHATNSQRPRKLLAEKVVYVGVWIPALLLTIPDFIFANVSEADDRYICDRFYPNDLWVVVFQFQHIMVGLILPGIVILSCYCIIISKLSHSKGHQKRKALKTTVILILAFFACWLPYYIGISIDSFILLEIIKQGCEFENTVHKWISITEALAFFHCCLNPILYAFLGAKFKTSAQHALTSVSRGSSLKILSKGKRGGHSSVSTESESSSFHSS

In data set [2] the target is T2, C-C chemokine receptor type 5 (Homo sapiens, UniProt P51681). Put plainly: Antagonist activity against CCR5 expressed in U87.CD4.CCR5 cells assessed as inhibition of CCL3L1-induced calcium signaling incubated for 10 mins by FLIPR. The class given is functional, cell-based. In short, it runs like this: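 U87.CD4.CCR5 cells seeded at 2 × 10⁴/well on 0.2% gelatin the day before, loaded with 4 μM Fluo-3 AM for 45 min at 37 °C, washed, then preincubated with compounds at varied concentrations in assay buffer for 10 min at 37 °C. Stimulated with 10 ng/mL LD78β (CCL3L1); Ca²⁺ flux recorded by FLIPR.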
T2 sequence (P51681 whole entry, looked up): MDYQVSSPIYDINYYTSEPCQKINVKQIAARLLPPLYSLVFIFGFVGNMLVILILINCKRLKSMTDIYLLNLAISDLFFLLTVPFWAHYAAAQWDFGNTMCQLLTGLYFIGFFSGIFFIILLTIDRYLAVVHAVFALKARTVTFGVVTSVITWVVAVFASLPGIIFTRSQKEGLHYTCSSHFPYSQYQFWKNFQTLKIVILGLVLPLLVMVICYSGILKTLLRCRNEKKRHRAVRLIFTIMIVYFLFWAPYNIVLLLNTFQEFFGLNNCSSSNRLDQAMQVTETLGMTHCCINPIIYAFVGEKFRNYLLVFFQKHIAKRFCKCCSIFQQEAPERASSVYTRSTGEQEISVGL

Data set [3] in a line: Cytotoxicity against human PBMC cells by MTT assay. The class given is cell-based. For orientation: Tetrazolium dyes change colour on reduction, which living cells bring about.
Data set [4] has as its system Human immunodeficiency virus 1. Put plainly: Antiviral activity against X4 HIV1 NL4.3 infected in human PBMC assessed as inhibition of viral replication pre-incubated for 30 mins measured 5 days post infection by MTT assay. The class given is functional, organism-based. The settings on record: Human immunodeficiency virus 1, NL4.3. In short, it runs like this:
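Human PBMC infected with HIV-1 NL4.3. IC₅₀ is the concentration inhibiting viral replication by 50%, averaged over two independent experiments. Cytotoxicity (CC₅₀, 50% loss of PBMC viability) evaluated in the same assay.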

Data set [5] in a line: Cytotoxicity against human MT4 cells by MTT assay. The class given is cell-based.
The subject of data set [6] is Human immunodeficiency virus 1. Nature of the data set: Antiviral activity against X4 HIV1 NL4.3 infected in human MT4 cells assessed as inhibition of viral replication pre-incubated for 30 mins […]. The class given is functional, organism-based. The settings on record: Human immunodeficiency virus 1, NL4.3, MT4.
In data set [7] the target is T1, C-X-C chemokine receptor type 4. Put plainly: Antagonist activity against CXCR4 expressed in U87.CD.CXCR4 cells assessed as inhibition of CXCL12-induced calcium signaling incubated for 10 mins by FLIPR. The class given is functional, cell-based. Summed up: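 U87.CD4.CXCR4 cells seeded at 2 × 10⁴/well on 0.2% gelatin the day before, loaded with 4 μM Fluo-3 AM for 45 min at 37 °C, washed, then preincubated with compounds at varied concentrations in assay buffer for 10 min at 37 °C. Challenged with 25 ng/mL CXCL12; Ca²⁺ flux followed over time by FLIPR.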

The target is the same in data set [8]. Nature of the data set: Inhibition of CXCL-12'AF647 binding to CXCR4 in human SUPT1 cells incubated for 15 mins by FACS. The class given is cell-based. In short, it runs like this:
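SupT1 cells (high CXCR4) washed, then incubated 15 min at room temperature with compounds at varied concentrations in HBSS containing 20 mM HEPES and 0.2% BSA, pH 7.4. CXCL12-AF647 added at 25 ng/mL final for 30 min at room temperature. Cells washed, fixed in 1% paraformaldehyde, and read by flow cytometry on FL4.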
(In general: In flow cytometry, cells or beads pass a laser one at a time.)

The target is the same in data set [9]. Put plainly: Inhibition of anti-CXCR4 mAbs clone 1D9 binding to CXCR4 in human SUPT1 cells incubated for 30 mins by FACS.
For data set [10] the target is unchanged. Nature of the data set: Inhibition of anti-CXCR4 mAbs clone 173 binding to CXCR4 in human SUPT1 cells incubated for 30 mins by FACS.
Data set [11] has the same target. Nature of the data set: Inhibition of anti-CXCR4 mAbs clone 12G5 binding to CXCR4 in human SUPT1 cells incubated for 30 mins by FACS.
Data set [12] has as its target T2, C-C chemokine receptor type 5. Nature of the data set: Agonist activity against CCR5 expressed in U87.CD4.CCR5 cells assessed as stimulation of calcium signaling incubated for 10 mins by FLIPR.
The target is the same in data set [13]. Put plainly: Antagonist activity against CCR5 expressed in U87.CD4.CCR5 cells assessed as inhibition of CCL3L1-induced calcium signaling incubated for 10 mins by FLIPR.

`CC[n+]1ccc(-c2cc[n+](Cc3cc(C[n+]4ccc(-c5cc[n+](CC)cc5)cc4)cc(C[n+]4ccc(-c5cc[n+](Cc6cc(C[n+]7ccc(-c8cc[n+](Cc9cc(C[n+]%10ccc(-c%11cc[n+](CC)cc%11)cc%10)cc(C[n+]%10ccc(-c%11cc[n+](CC)cc%11)cc%10)c9)cc8)cc7)cc(C[n+]7ccc(-c8cc[n+](Cc9cc(C[n+]%10ccc(-c%11cc[n+](CC)cc%11)cc%10)cc(C[n+]%10ccc(-c%11cc[n+](CC)cc%11)cc%10)c9)cc8)cc7)c6)cc5)cc4)c3)cc2)cc1.F[P-](F)(F)(F)(F)F.F[P-](F)(F)(F)(F)F.F[P-](F)(F)(F)(F)F.F[P-](F)(F)(F)(F)F.F[P-](F)(F)(F)(F)F.F[P-](F)(F)(F)(F)F.F[P-](F)(F)(F)(F)F.F[P-](F)(F)(F)(F)F.F[P-](F)(F)(F)(F)F.F[P-](F)(F)(F)(F)F.F[P-](F)(F)(F)(F)F.F[P-](F)(F)(F)(F)F.F[P-](F)(F)(F)(F)F.F[P-](F)(F)(F)(F)F.F[P-](F)(F)(F)(F)F.F[P-](F)(F)(F)(F)F.F[P-](F)(F)(F)(F)F.F[P-](F)(F)(F)(F)F`: the result in [1] and in data set [12] was inactive. In addition, the IC50 in [2] is 4860 nM; in [4] it was 0.34 µg/mL; in [6] it was 0.8 µg/mL; in data set [7], 294 nM; in [8], 309 nM; in data set [9], 464 nM. The IC50 in data set [10] was 378 nM; in [11], 260 nM. The values for the CC50 in data set [3] and in data set [5] were 20 µg/mL and 11 µg/mL, respectively. The inhibition result in data set [7], in [9], in [10], in [11] and in data set [13] was “Dose-dependent effect” in each case.

Consider `Cc1cn(CCC[n+]2ccc(-c3cc[n+](Cc4cc(C[n+]5ccc(-c6cc[n+](CCCn7cc(C)c(=O)[nH]c7=O)cc6)cc5)cc(-[n+]5ccc(-c6cc[n+](-c7cc(C[n+]8ccc(-c9cc[n+](CCCn%10cc(C)c(=O)[nH]c%10=O)cc9)cc8)cc(C[n+]8ccc(-c9cc[n+](CCCn%10cc(C)c(=O)[nH]c%10=O)cc9)cc8)c7)cc6)cc5)c4)cc3)cc2)c(=O)[nH]c1=O.F[P-](F)(F)(F)(F)F.F[P-](F)(F)(F)(F)F.F[P-](F)(F)(F)(F)F.F[P-](F)(F)(F)(F)F.F[P-](F)(F)(F)(F)F.F[P-](F)(F)(F)(F)F.F[P-](F)(F)(F)(F)F.F[P-](F)(F)(F)(F)F.F[P-](F)(F)(F)(F)F.F[P-](F)(F)(F)(F)F`, for which the outcome in data set [1] and in data set [12] was inactive. In addition, the IC50 in data set [2] was > 32200 nM; in data set [4] it was 4.62 µg/mL; in [6], 2.4 µg/mL; in data set [7] it was 21000 nM; in data set [8], 3400 nM; in data set [9], 3080 nM. For the same molecule, the IC50 is 660 nM in data set [10] and 724 nM in data set [11]. Moreover, the CC50 in data set [3] and in data set [5] was > 100 µg/mL in each case. In addition, the inhibition entry in [7], in [9], in data set [10], in data set [11] and in data set [13] was “Dose-dependent effect” throughout.

`Cc1cn(CCC[n+]2ccc(-c3cc[n+](Cc4cc(C[n+]5ccc(-c6cc[n+](CCCn7cc(C)c(=O)[nH]c7=O)cc6)cc5)cc(C[n+]5ccc(-c6cc[n+](Cc7cc(C[n+]8ccc(-c9cc[n+](Cc%10cc(C[n+]%11ccc(-c%12cc[n+](CCCn%13cc(C)c(=O)[nH]c%13=O)cc%12)cc%11)cc(C[n+]%11ccc(-c%12cc[n+](CCCn%13cc(C)c(=O)[nH]c%13=O)cc%12)cc%11)c%10)cc9)cc8)cc(C[n+]8ccc(-c9cc[n+](Cc%10cc(C[n+]%11ccc(-c%12cc[n+](Cc%13cc(C[n+]%14ccc(-c%15cc[n+](Cc%16cc(C[n+]%17ccc(-c%18cc[n+](CCCn%19cc(C)c(=O)[nH]c%19=O)cc%18)cc%17)cc(C[n+]%17ccc(-c%18cc[n+](CCCn%19cc(C)c(=O)[nH]c%19=O)cc%18)cc%17)c%16)cc%15)cc%14)cc(C[n+]%14ccc(-c%15cc[n+](Cc%16cc(C[n+]%17ccc(-c%18cc[n+](CCCn%19cc(C)c(=O)[nH]c%19=O)cc%18)cc%17)cc(C[n+]%17ccc(-c%18cc[n+](CCCn%19cc(C)c(=O)[nH]c%19=O)cc%18)cc%17)c%16)cc%15)cc%14)c%13)cc%12)cc%11)cc(C[n+]%11ccc(-c%12cc[n+](Cc%13cc(C[n+]%14ccc(-c%15cc[n+](Cc%16cc(C[n+]%17ccc(-c%18cc[n+](CCCn%19cc(C)c(=O)[nH]c%19=O)cc%18)cc%17)cc(C[n+]%17ccc(-c%18cc[n+](CCCn%19cc(C)c(=O)[nH]c%19=O)cc%18)cc%17)c%16)cc%15)cc%14)cc(C[n+]%14ccc(-c%15cc[n+](Cc%16cc(C[n+]%17ccc(-c%18cc[n+](CCCn%19cc(C)c(=O)[nH]c%19=O)cc%18)cc%17)cc(C[n+]%17ccc(-c%18cc[n+](CCCn%19cc(C)c(=O)[nH]c%19=O)cc%18)cc%17)c%16)cc%15)cc%14)c%13)cc%12)cc%11)c%10)cc9)cc8)c7)cc6)cc5)c4)cc3)cc2)c(=O)[nH]c1=O.F[P-](F)(F)(F)(F)F.F[P-](F)(F)(F)(F)F.F[P-](F)(F)(F)(F)F.F[P-](F)(F)(F)(F)F.F[P-](F)(F)(F)(F)F.F[P-](F)(F)(F)(F)F.F[P-](F)(F)(F)(F)F.F[P-](F)(F)(F)(F)F.F[P-](F)(F)(F)(F)F.F[P-](F)(F)(F)(F)F.F[P-](F)(F)(F)(F)F.F[P-](F)(F)(F)(F)F.F[P-](F)(F)(F)(F)F.F[P-](F)(F)(F)(F)F.F[P-](F)(F)(F)(F)F.F[P-](F)(F)(F)(F)F.F[P-](F)(F)(F)(F)F.F[P-](F)(F)(F)(F)F.F[P-](F)(F)(F)(F)F.F[P-](F)(F)(F)(F)F.F[P-](F)(F)(F)(F)F.F[P-](F)(F)(F)(F)F.F[P-](F)(F)(F)(F)F.F[P-](F)(F)(F)(F)F.F[P-](F)(F)(F)(F)F.F[P-](F)(F)(F)(F)F.F[P-](F)(F)(F)(F)F.F[P-](F)(F)(F)(F)F.F[P-](F)(F)(F)(F)F.F[P-](F)(F)(F)(F)F.F[P-](F)(F)(F)(F)F.F[P-](F)(F)(F)(F)F.F[P-](F)(F)(F)(F)F.F[P-](F)(F)(F)(F)F.F[P-](F)(F)(F)(F)F.F[P-](F)(F)(F)(F)F.F[P-](F)(F)(F)(F)F.F[P-](F)(F)(F)(F)F.F[P-](F)(F)(F)(F)F.F[P-](F)(F)(F)(F)F.F[P-](F)(F)(F)(F)F.F[P-](F)(F)(F)(F)F`: the result in data set [1] and in data set [12] was inactive. The IC50 in data set [2] is 1750 nM; in data set [4], 2.32 µg/mL; in data set [6] it was 1.5 µg/mL; in [7] it was 38.3 nM; in data set [8], 124 nM; in [9], 233 nM. Besides, the values for the IC50 in data set [10] and in data set [11] were 191 nM and 178 nM, respectively. Besides, the figures for the CC50 in [3] and in data set [5] were 20 µg/mL and 9 µg/mL, respectively. For the same molecule, the inhibition result in [7], in data set [9], in data set [10], in data set [11] and in [13] was “Dose-dependent effect” each time.
